Data published in ChEMBL document CHEMBL4118208, “Design, synthesis and molecular modeling of new 4-phenylcoumarin derivatives as tubulin polymerization inhibitors targeting MCF-7 breast cancer cells” (Bioorg Med Chem, 2018).
Values after ≈ are worked out from the molar mass of the structure shown.

Assays:
MCF7 [1] = experiment: Growth inhibition of human MCF7 cells at 100 ug/ml after 48 hrs by MTT assay relative to control; format: functional; details: MCF7, 48 h, read-out: GI
How it was run: (§1)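 Preliminary screen at 100 µg/mL against MCF-7 and normal BJ-1 cells. Values are % inhibition, given as the mean of 3 replicate samples with standard deviation.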

MCF7 [2] = experiment: Growth inhibition of human MCF7 cells after 48 hrs by MTT assay; format: functional, cell-based; details: MCF7, 48 h
Tubulin beta-5 chain [3] = biological target: T1, Tubulin beta-5 chain (Homo sapiens, UniProt P07437); experiment: Inhibition of tubulin beta polymerization in human MCF7 cells after 18 to 24 hrs by ELISA based spectrophotometric analysis; format: cell-based
[4] = Growth inhibition of human hTERT-BJ1 cells at 100 ug/ml after 48 hrs by MTT assay relative to control; format: cell-based, hTERT-BJ; details: read-out: GI; how it was run: as §1
MCF7 [5] = experiment: Cell cycle arrest in human MCF7 cells assessed as accumulation at S phase at 11.1 ug/ml after 24 hrs by PI staining based flow cytometry (reference value: 30.1%); format: functional
MCF7 [6] = experiment: Induction of apoptosis in human MCF7 cells assessed as increase in caspase 7 levels at 11.1 ug/ml after 24 hrs by ELISA relative to control; format: functional
How it was run: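 Caspase-7 level is measured in MCF-7 cells after treatment at 11.1 µg/mL for 24 h and reported as concentration. Doxorubicin is used as reference.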

MCF7 [7] = experiment: Cell cycle arrest in human MCF7 cells assessed as accumulation at G2 phase at 11.1 ug/ml after 24 hrs by PI staining based flow cytometry (reference value: 8.59%); format: functional
MCF7 [8] = experiment: Cell cycle arrest in human MCF7 cells assessed as apoptotic cells at 11.1 ug/ml after 24 hrs by PI staining based flow cytometry (reference value: 0.64%); format: functional
MCF7 [9] = experiment: Induction of apoptosis in human MCF7 cells assessed as early apoptotic cells at 11.1 ug/ml after 24 hrs by Annexin V-FITC/PI staining based flow cytometry (reference value: 0.18%); format: functional
How it was run: (§2)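 MCF-7 cells treated at 11.1 µg/mL for 24 h, then labelled with annexin V-FITC and propidium iodide. Green (FITC) and red (PI) fluorescence are read by flow cytometry. Early apoptosis is scored as annexin V+/PI−, late as annexin V+/PI+. DMSO serves as negative control.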

MCF7 [10] = experiment: Cell cycle arrest in human MCF7 cells assessed as accumulation at G1 phase at 11.1 ug/ml after 24 hrs by PI staining based flow cytometry (reference value: 61.31%); format: functional
MCF7 [11] = experiment: Cell cycle arrest in human MCF7 cells assessed as accumulation at G2/M phase at 11.1 ug/ml after 24 hrs by PI staining based flow cytometry relative to control; format: functional
MCF7 [12] = experiment: Induction of apoptosis in human MCF7 cells assessed as viable cells at 11.1 ug/ml after 24 hrs by Annexin V-FITC/PI staining based flow cytometry (reference value: 97.24%); format: functional; details: MCF7, 24 h, read-out: Activity; how it was run: as §2
MCF7 [13] = experiment: Cell cycle arrest in human MCF7 cells assessed as accumulation at pre-G1 phase at 11.1 ug/ml after 24 hrs by PI staining based flow cytometry relative to control; format: functional
MCF7 [14] = experiment: Induction of apoptosis in human MCF7 cells assessed as late apoptotic cells at 11.1 ug/ml after 24 hrs by Annexin V-FITC/PI staining based flow cytometry (reference value: 0.09%); format: functional; how it was run: as §2
MCF7 [15] = experiment: Induction of apoptosis in human MCF7 cells assessed as necrotic cells at 11.1 ug/ml after 24 hrs by Annexin V-FITC/PI staining based flow cytometry (reference value: 0.37%); format: functional; how it was run: as §2
Tubulin beta-5 chain [16] = biological target: T1, Tubulin beta-5 chain; experiment: Potency index, ratio of colchicine IC50 to compound IC50 for tubulin beta polymerization in human MCF7 cells; format: cell-based

T1 sequence (P07437 whole entry): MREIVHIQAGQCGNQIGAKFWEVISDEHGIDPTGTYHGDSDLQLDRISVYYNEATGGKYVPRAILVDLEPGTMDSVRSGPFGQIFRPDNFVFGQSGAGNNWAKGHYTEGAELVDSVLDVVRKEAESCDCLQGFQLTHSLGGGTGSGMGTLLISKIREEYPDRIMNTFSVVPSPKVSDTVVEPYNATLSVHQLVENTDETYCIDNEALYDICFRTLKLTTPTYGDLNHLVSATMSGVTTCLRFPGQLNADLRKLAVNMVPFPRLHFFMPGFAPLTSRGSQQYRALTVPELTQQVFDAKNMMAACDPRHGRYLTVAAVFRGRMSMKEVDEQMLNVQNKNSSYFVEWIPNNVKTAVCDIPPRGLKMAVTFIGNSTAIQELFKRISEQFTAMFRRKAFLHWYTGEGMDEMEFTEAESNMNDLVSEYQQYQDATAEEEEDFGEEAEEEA

COc1ccc(C2SCC(=O)N2NC(=O)COc2ccc3c(-c4ccccc4)cc(=O)oc3c2)cc1OC (configuration not stated) gave an inhibition of growth at 100 µg/mL (MCF7 [1]) of 63.3%.

Compound COc1ccc(/C=N/NC(=O)COc2ccc3c(-c4ccccc4)cc(=O)oc3c2)cc1OC has an inhibition of growth at 100 µg/mL (MCF7 [1]) of 48.9%.

Work on NNC(=O)COc1ccc2c(-c3ccccc3)cc(=O)oc2c1 yielded an inhibition of growth at 100 µg/mL (MCF7 [1]) of over 70% and an IC50 (MCF7 [2]) of 25.2 µg/mL (≈ 81.2 µM).

With CCN/C(=N\NC(=O)COc1ccc2c(-c3ccccc3)cc(=O)oc2c1)SC(C(C)=O)C(=O)OCC (configuration not stated) the inhibition of growth at 100 µg/mL (MCF7 [1]) was over 70% and the IC50 (MCF7 [2]) was 41.9 µg/mL (≈ 79.7 µM).

For Cn1c(-c2ccccc2)cs/c1=N\NC(=O)COc1ccc2c(-c3ccccc3)cc(=O)oc2c1, the inhibition of growth at 100 µg/mL (MCF7 [1]) was over 70% and the IC50 (MCF7 [2]) was 9.3 µg/mL (≈ 19.2 µM).

Compound CCN/C(=N\NC(=O)COc1ccc2c(-c3ccccc3)cc(=O)oc2c1)SC(C)C(=O)OCC (configuration not stated) has an inhibition of growth at 100 µg/mL (MCF7 [1]) of 67.1%.

Compound CC(=O)c1s/c(=N\NC(=O)COc2ccc3c(-c4ccccc4)cc(=O)oc3c2)n(C)c1C has an inhibition of growth at 100 µg/mL (MCF7 [1]) of over 70% and an IC50 (MCF7 [2]) of 42 µg/mL (≈ 90.6 µM).

In the case of COc1cc(C2SCC(=O)N2NC(=O)COc2ccc3c(-c4ccccc4)cc(=O)oc3c2)cc(OC)c1OC (configuration not stated), the inhibition of growth at 100 µg/mL (MCF7 [1]) is reported as 86.4%, the IC50 (MCF7 [2]) is reported as 21.2 µg/mL (≈ 37.7 µM) and the IC50 (Tubulin beta-5 chain [3]) is reported as 6.13 µM. It also gave an inhibition at 48 h, 100 ug/ml [4] of 16.8%.

Work on COc1cc(/C=N/NC(=O)COc2ccc3c(-c4ccccc4)cc(=O)oc3c2)cc(OC)c1OC yielded an inhibition of growth at 100 µg/mL (MCF7 [1]) of 90.7% and an IC50 (MCF7 [2]) of 4.3 µg/mL (≈ 8.8 µM).

With COc1ccc(C2SCC(=O)N2NC(=O)COc2ccc3c(-c4ccccc4)cc(=O)oc3c2)cc1 (configuration not stated) the inhibition of growth at 100 µg/mL (MCF7 [1]) was 64.4%.

CCOC(=O)C(S/C(=N/NC(=O)COc1ccc2c(-c3ccccc3)cc(=O)oc2c1)NC)C(C)=O (configuration not stated) gave an inhibition of growth at 100 µg/mL (MCF7 [1]) of over 70% and an IC50 (MCF7 [2]) of 30.6 µg/mL (≈ 59.8 µM).

For O=C(COc1ccc2c(-c3ccccc3)cc(=O)oc2c1)N/N=C/c1ccc(F)cc1, the inhibition of growth at 100 µg/mL (MCF7 [1]) was 65.5%.

For O=C(COc1ccc2c(-c3ccccc3)cc(=O)oc2c1)NN1C(=O)CSC1c1ccc(F)cc1 (configuration not stated), the Activity (MCF7 [5]) was 18.05%, the “fold change (FC)” value (MCF7 [6]) was 3.237 and the inhibition of growth at 100 µg/mL (MCF7 [1]) was over 70%. The Activity (MCF7 [7]) was 43.59%, the Activity (MCF7 [8]) was 18.31% and the Activity (MCF7 [9]) was 5.49%. It also gave an IC50 (MCF7 [2]) of 11.1 µg/mL (≈ 22.6 µM), an Activity (MCF7 [10]) of 38.36% and an IC50 (Tubulin beta-5 chain [3]) of 9.37 µM. For the same compound, the “fold change (FC)” value (MCF7 [11]) was 5, the viability at 11.1 µg/mL (MCF7 [12]) was 79.8% and the “fold change (FC)” value (MCF7 [13]) was 28.6. For the same compound, the Activity (MCF7 [14]) was 10.63%, the Activity (MCF7 [15]) was 2.19% and the inhibition at 48 h, 100 ug/ml [4] was 13.2%.

In the case of COc1ccc(/C=N/NC(=O)COc2ccc3c(-c4ccccc4)cc(=O)oc3c2)cc1, the inhibition of growth at 100 µg/mL (MCF7 [1]) is reported as 46.3%.

In the case of O=C(COc1ccc2c(-c3ccccc3)cc(=O)oc2c1)N/N=C/c1ccc(Cl)cc1, the inhibition of growth at 100 µg/mL (MCF7 [1]) is reported as 76.5% and the IC50 (MCF7 [2]) is reported as 38.1 µg/mL (≈ 88 µM).

CCn1c(-c2ccccc2)cs/c1=N\NC(=O)COc1ccc2c(-c3ccccc3)cc(=O)oc2c1 showed an inhibition of growth at 100 µg/mL (MCF7 [1]) of over 70% and an IC50 (MCF7 [2]) of 10.6 µg/mL (≈ 21.3 µM).

Compound O=C(COc1ccc2c(-c3ccccc3)cc(=O)oc2c1)NN1C(=O)CSC1c1ccc(Cl)cc1 (configuration not stated) has an inhibition of growth at 100 µg/mL (MCF7 [1]) of over 70%, a Ratio IC50 (Tubulin beta-5 chain [16]) of 2.4 and an IC50 (MCF7 [2]) of 16.7 µg/mL (≈ 32.9 µM). For the same compound, the IC50 (Tubulin beta-5 chain [3]) was 2.89 µM and the inhibition at 48 h, 100 ug/ml [4] was 26.9%.

CCn1c(C)cs/c1=N\NC(=O)COc1ccc2c(-c3ccccc3)cc(=O)oc2c1 showed an inhibition of growth at 100 µg/mL (MCF7 [1]) of over 70% and an IC50 (MCF7 [2]) of 78 µg/mL (≈ 179 µM).

Compound O=C(COc1ccc2c(-c3ccccc3)cc(=O)oc2c1)NN1C(=O)CSC1c1ccc(Br)cc1 (configuration not stated) has an inhibition of growth at 100 µg/mL (MCF7 [1]) of over 70% and an IC50 (MCF7 [2]) of 42 µg/mL (≈ 76.2 µM).

Cc1cs/c(=N\NC(=O)COc2ccc3c(-c4ccccc4)cc(=O)oc3c2)n1C showed an inhibition of growth at 100 µg/mL (MCF7 [1]) of over 70% and an IC50 (MCF7 [2]) of 36.9 µg/mL (≈ 87.5 µM).

Compound CCn1c(C)c(C(C)=O)s/c1=N\NC(=O)COc1ccc2c(-c3ccccc3)cc(=O)oc2c1 has an inhibition of growth at 100 µg/mL (MCF7 [1]) of over 70% and an IC50 (MCF7 [2]) of 28 µg/mL (≈ 58.6 µM).

O=C(COc1ccc2c(-c3ccccc3)cc(=O)oc2c1)N/N=C/c1ccc(Br)cc1 gave an inhibition of growth at 100 µg/mL (MCF7 [1]) of 67.8%.

Compound CCOC(=O)C(C)S/C(=N/NC(=O)COc1ccc2c(-c3ccccc3)cc(=O)oc2c1)NC (configuration not stated) has an inhibition of growth at 100 µg/mL (MCF7 [1]) of over 70% and an IC50 (MCF7 [2]) of 37 µg/mL (≈ 76.5 µM).
